Experimental data: ChEMBL document CHEMBL4513216, “Probing the Open Global Health Chemical Diversity Library for Multistage-Active Starting Points for Next-Generation Antimalarials” (ACS Infect Dis, 2020)

test: Toxicity liver stage against HepG2, at 10uM; type: cell-based; design: test concentration 10 uM, cell line HepG2-A16-CD81EGFP; conditions: human, HepG2-A16-CD81EGFP cells; read-out: INHIBITION
Procedure, shortened: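 Uninfected HepG2-A16-CD81EGFP cells, 3 × 10^3 per well, 1536-well, plated on prespotted compound at 10 μM final, parasite-free screening media added to match infected plates; puromycin 10 μM positive, DMSO 0.5% negative; run in parallel with 48 h PbLuc assay at 37 °C, 5% CO2; viability by CellTiter-Glo luminescence, normalized to controls.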

Row | SMILES | cytotoxicity at 10 µM [%]
1 | O=C(NCCCn1cccn1)C1CCC(=O)N(Cc2ccccc2F)C1 (stereo not given) | -3.75
2 | CCOC(=O)CCC(=O)NC(C)c1ccc(NC(=O)CC)cc1 (stereo not given) | 0.097
3 | CC(C)CCNC(=O)Cc1cnc(-n2cccc2)s1 | -2.49
4 | CC(C)(C)C1SCC(=O)Nc2c1c(O)nn2C1CCCCC1 (stereo not given) | -16.7
5 | Cc1ccc(NC(=O)Nc2cnc(N3CCN(C)CC3)nc2)cc1 | -15.4
6 | CC(C)(C)C(=O)N1CC[C@@H]2[C@H](CC1)N(S(C)(=O)=O)CCS2(=O)=O | 0.64
7 | Cc1cccc(CN2C(=O)CCC23CCN(Cc2nccn2C)CC3)n1 | 5.47
8 | Cc1c(C)n(CC(O)CN2CCC(C)CC2)c2c(Cl)cccc12 (stereo not given) | -5.12
9 | CCOC(=O)c1cn(CC(O)c2ccccc2OC)nn1 (stereo not given) | -4.06
10 | O=C(c1cnc2ccc(F)cc2c1NCc1ccco1)N1CCCC1 | -54.5
11 | COC1CC2(CCN(Cc3ccc4c(c3)OCO4)CC2)C1 | 3.07
12 | O=C1CC(c2ccccc2)C2(CCN(Cc3ccccn3)CC2)N1 (stereo not given) | 3.91
13 | CN(C)c1cc(CC(NC(=O)C2CC2)c2ccccc2)nc(C2CC2)n1 (stereo not given) | 5.73
14 | Cc1nn(C)cc1S(=O)(=O)N[C@@H]1CCC[C@@H](N2CCCC2)[C@@H]1O | -3.02
15 | Cc1nn(C)c(C)c1-c1ccc(=O)n(C(C)C(=O)NC2CC2)n1 (stereo not given) | 0.0475
16 | CCC1CCCCN1C(=O)Cn1nc(-c2cc(C)oc2C)cc(N)c1=O (stereo not given) | 2.44
17 | CC(=O)N1CCC(c2n[nH]cc2-c2ccnc(N)c2)C1 (stereo not given) | 0.355
18 | CN(C)c1ncccc1CN1CCOC(C(=O)Nc2ccccc2)C1 (stereo not given) | -29.7
19 | Cc1ccc(CN2CC[C@H](O)[C@@H](n3ccc(=O)[nH]c3=O)CC2)cc1 | -22.8
20 | CC(C)N1CCCC(CCCc2ccccn2)(C(=O)O)C1 (stereo not given) | 2.6
21 | CC(C)NC(=O)N1CCN(c2ccc(Cl)nn2)C(=O)C1 | 5.01
22 | O=C(c1cccnc1)N1CCC2(CNS(=O)(=O)c3cnccc3O2)C1 (stereo not given) | 15.7

Row | SMILES | cytotoxicity at 10 µM [%]
23 | COc1ccc(CCNC(=O)NCc2cccc(C(N)=O)c2)cc1OC | 11.8
24 | Cc1[nH]nc2ncc(C(=O)N3CCCC3c3noc(C(C)C)n3)cc12 (stereo not given) | 8.38
25 | NC(=O)C1CCCN(S(=O)(=O)c2cnn(-c3ccccc3)c2)C1 (stereo not given) | -66.6
26 | COc1ccc(CCC2CCCCN2)cc1OC (stereo not given) | 12.1
27 | Cc1ccc(C(C)N(C)C(=O)c2ccc(=O)n(C)c2)s1 (stereo not given) | -4.27
28 | COc1ccc(-c2nnc(C(C)N3CCOCC3)o2)cc1 (stereo not given) | -10.4
29 | CC1CN(Cc2cccc(CNC3CCCC3)c2)CCO1 (stereo not given) | 3.06
30 | Cc1noc(C(C)N2CCN(Cc3noc(C4CC4)n3)CC2)n1 (stereo not given) | 0.973
31 | CCCN(CCC)C(=O)CN1CCCC1C(=O)N(C)C (stereo not given) | 7.42
32 | COC(=O)C(CNC(=O)Nc1nncs1)Cc1ccc(F)cc1 (stereo not given) | 0.571
33 | O=C(CN(Cc1cccs1)c1ccc(F)cc1)NC1CCOCC1 | 13.5
34 | CC(c1ccccn1)N(C)C(=O)CN1CCN(c2ccccn2)CC1 (stereo not given) | 5.1
35 | NC(=O)N1CCCC(C(=O)Nc2cccc(Cl)c2)C1 (stereo not given) | 8.16
36 | CC(C)Cc1noc(CC2CCS(=O)(=O)C2)n1 (stereo not given) | 3.03
37 | COc1cc(OC)cc(N2CCC(NCc3cccs3)C2=O)c1 (stereo not given) | 4.63
38 | Cc1ccc(C(=O)NCC(C)CN2CCCC2=O)c(=O)[nH]1 (stereo not given) | -8.57
39 | CC(NC(=O)c1ccc(C#N)cn1)C1(N2CCOCC2)CCCC1 (stereo not given) | 2.54
40 | CC(C)(C)C(=O)NCc1nccn1CCc1ccccc1 | 3.75
41 | CC(C)c1nc(C(=O)N2CCOCC2CC(=O)c2ccco2)cs1 (stereo not given) | -7.58
42 | Cc1nn(C)c(C)c1NC(=O)CNc1cc(C(F)(F)F)ccc1F | 13.4
43 | Cc1nn(C)c(C)c1CCC(=O)OCC(=O)N1CCc2sccc2C1 | 0.927
44 | Cc1nn(C)c(C)c1C(=O)NCc1cccnc1OC1CCCC1 | -0.171

Row | SMILES | cytotoxicity at 10 µM [%]
45 | c1ccc(OCCN2CCC(n3cncn3)CC2)cc1 | -20.7
46 | Cc1noc(C)c1CC(=O)Nc1ccn(CC(N)=O)n1 | 9.86
47 | CCc1nc(CC)n(CC(=O)NCc2ccccc2C)n1 | 15.2
48 | CN(CC(=O)NC1CC1)C(=O)c1csc(Br)c1 | -0.872
49 | CC(C)c1ocnc1C(=O)N1CC(=O)Nc2cccnc21 | 1.56
50 | CC(C#N)(NC(=O)Cn1cc(I)cn1)C1CC1 (stereo not given) | 15.2
51 | c1ccc2[nH]c(C3CCN(Cc4nc(C5CC5)no4)CC3)cc2c1 | 9.02
52 | COc1ccc(-c2nnc(SC(C)C(=O)NC3CC3)[nH]2)c(OC)c1 (stereo not given) | 45.3
53 | Cc1nn(CC(=O)N2CCCC2Cn2cccn2)c(C)c1Cl (stereo not given) | 2.27
54 | CCS(=O)(=O)N1Cc2nccn2CC(Cn2cccn2)C1 (stereo not given) | 10.7
55 | CC(=O)N1CCC2(CC1)CN(CC1CC1)c1ccc(F)cc12 | -113
56 | CC(=O)N1CCO[C@@H]2CN(S(=O)(=O)C3CC3)CC[C@@H]2C1 | -112
57 | CCO[C@@H]1CCN(C(=O)c2cscn2)[C@@H]1Cc1cnn(C)c1 | 4.84
58 | CC(=O)NC(C)C1=CCCN(Cc2ccc(C(=O)O)cc2)C1 (stereo not given) | -12.1
59 | COc1ccccc1CC(=O)N(CCN1CCOCC1)Cc1ccco1 | 2.91
60 | Cc1nc(CN2CCC3(CCCO3)CCC2=O)no1 (stereo not given) | -0.452
61 | COc1cccc2c1OCC(C(=O)NCCCn1nc(C)c(Cl)c1C)C2 (stereo not given) | -4.12
62 | O=c1c2sccc2ncn1Cc1cc(C2CC2)[nH]n1 | 0.463
63 | Cc1nn(C)c2nc(N3CCN(Cc4nccn4C)CC3)sc12 | -4.66
64 | CC(c1ccccn1)N(C)Cc1ccc(-n2ccnc2)cc1 (stereo not given) | -0.452
65 | Cc1cc(C)cc(CN2CCN(Cc3ccc4nonc4c3)CC2=O)c1 | 0.403
66 | CN1CCC2(CCCN(S(=O)(=O)c3ccc(-c4cnco4)s3)C2)C1 (stereo not given) | -7.56

Row | SMILES | cytotoxicity at 10 µM [%]
67 | Cc1ccc(NCCCNC(=O)C2CC3(CCNCC3)CN2C)nc1 (stereo not given) | 6.07
68 | Cn1c(Cn2ncc(N3CCCC3)cc2=O)nc2ccccc21 | 5.65
69 | CN(CCCc1cnn(C)c1)C(=O)C1CCCN(C2CCCC2)C1 (stereo not given) | -7.17
70 | Cc1c(-c2ccccc2)ncn1CC(c1cccnc1)N1CCOCC1 (stereo not given) | 2.11
71 | CCN1CCN(C(=O)CCC2CCN(C(C)CSC)CC2)CC1 (stereo not given) | -0.0154
72 | O=C1N(Cc2ccc(F)c(F)c2)CCCC12CCN(C1CCCC1)C2 (stereo not given) | -2.8
73 | CCn1nc(C(C)C)cc1C(=O)NCc1nc2ccc(OC)cc2[nH]1 | 4.28
74 | CCC(CO)N(Cc1ccsc1)Cc1ccccc1C#N (stereo not given) | 9.64
75 | O=C(NCC(F)F)c1ccc(S(=O)(=O)N2CCCC(O)C2)cc1 (stereo not given) | 1.29
76 | CN1CC(c2ccccc2)CC12CCN(C(=O)c1ccc(Cl)cc1)CC2 (stereo not given) | -2.72
77 | Nc1cc(C(=O)NCC2CCN(CCc3ccccc3)C2)ccn1 (stereo not given) | -5.47
78 | Cc1ncc(CN2CCCC2c2ccc(C(=O)NCc3ccoc3)s2)s1 (stereo not given) | -1.06
79 | Cc1nc(C2CCN(C(=O)c3ccc(=O)n(C)c3)CC2)c2sccn12 | -5.38
80 | O=C1COc2cc(C(=O)NS(=O)(=O)c3cc(Cl)ccc3Cl)ccc2N1 | -7.96
81 | COc1ccc(C2CCCN2Cc2ccc(S(=O)(=O)N(C)C)o2)cc1 (stereo not given) | -5
82 | CCNc1cc2c(nn1)CCN(C(=O)Cc1ccc(C)s1)C2 | -0.375
83 | Cn1cc(CCNCc2cc(Br)c3c(c2)OCO3)cn1 | -18
84 | CC1CCCN(S(=O)(=O)NCc2ccccc2Cn2cncn2)C1 (stereo not given) | 1.55
85 | Cc1cnn(CCC(=O)N2CCCN(c3ccccc3C#N)CC2)c1 | -2.85
86 | CN1CCCc2cc(CNC(=O)c3ccc(-n4cnnc4)cc3)ccc21 | -4.9
87 | O=C(NCCNc1ccc(C(F)(F)F)cn1)c1cc(Cl)ccc1F | -8.27
88 | COc1c(C2CCCN2C(=O)c2ccc(O)nc2)c(C)nn1C (stereo not given) | 2.63

Row | SMILES | cytotoxicity at 10 µM [%]
89 | Cc1nc2ccccc2nc1CN1CCCCC1Cn1cncn1 (stereo not given) | -7.36
90 | Cc1cc(C[S+]([O-])CC(=O)NCc2cccs2)no1 (stereo not given) | -12.3
91 | Cc1ccc(NC2CCN(C(=O)c3cccn3C)CC2)nn1 | -3.76
92 | COc1cc(CNC2CCc3nc(C)nn3C2)cc2c1OCCO2 (stereo not given) | -9.16
93 | Cc1nccn1C1CCCN(C(=O)c2ccc(N(C)C)nc2)C1 (stereo not given) | -7.62
94 | O=S(=O)(N(Cc1ccccn1)C1CC1)N1CCCC1c1ccco1 (stereo not given) | -3.73
95 | Cc1cnn(CC2CCCCN2Cc2nnc(-c3ccco3)o2)c1 (stereo not given) | -10.4
96 | Cc1cc(C(=O)O)cc(S(=O)(=O)Nc2ccc3c(c2)OCO3)c1C | 0.89
97 | COc1cc(C)nc(N2CCN(C(=O)CNC(C)(C)C)CC2)n1 | -7.67
98 | CN(C)c1cc(CNC(=O)c2ccc(F)cc2F)ccn1 | -4.82
99 | CC(C)C(=O)N1C[C@H]2CCCN[C@H]2C1 | 1.55
100 | C[C@@H]1CN(Cc2cccnc2)C[C@]12CCN(CCN1CCCC1)C2=O | -6.04
101 | Cc1cccc(CN2CCC3(CC2)NC(=O)CC3c2ccccc2)n1 (stereo not given) | -0.508
102 | CC1=N[C@@]2(CC[C@@H]3CN(CC(=O)N(C)C)C[C@@H]32)C(=O)N1CC1CC1 | -3.9
103 | O=C1COC2(COCCN(Cc3cccnc3)C2)CN1c1ccccc1 (stereo not given) | 9.72
104 | Cc1cc(S(=O)(=O)NC(C)(C)CN)c(F)cc1F | 4.87
105 | Cc1cc(F)c(S(=O)(=O)NCC(C)(C)N)cc1F | 6.65
106 | Cc1ccc(CN2CCc3nnc(CN4CCCC4=O)n3CC2)s1 | 1.02
107 | Cc1noc(C)c1CN1CC[C@H]2OCC[C@@]2(C(=O)N2CCCO2)C1 | 1.59
108 | CN(C)C(=O)N1CCO[C@@H]2CC(COCc3cccnc3)C[C@H]21 (stereo not given in full) | 8.61
109 | O=C(Nc1ccccc1)N1CCn2nnc(COc3cccnc3)c2C1 | -2.03
110 | Cn1cccc1C(=O)N1CCC2(CCN(C(=O)c3cccnc3)C2)CC1 | -102
